Only a selection was taken, and hits are over-represented in it overall.
Biofilm kill mix: mixtures killing C. albicans biofilm | C. albicans biofilm persisters + clotrimazole, fluorescence viability; primary screen in compound mixtures of four per well | inhibition, % at 7.6 µM | actives 0.02% (n = 120,000);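 active = inhibition above 30.3% in the primary screen of four-compound pools, then above 30% when the compound was retested; inconclusive = passed the primary limit but could not be retested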;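 note: compounds exposed to preformed 24 h biofilms for 48 h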
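Test system: C. albicans biofilms. Buffer or medium: RPMI/MOPS medium, pH 7.0. Timing: 48 h compound exposure at 37 °C. Technique: Alamar Blue fluorescence. Evaluation: percent inhibition of biofilm viability.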
Pf gametocyte: P. falciparum stage V gametocyte viability inhibition; AID 743093; actives 0.065% (n = 150,000); P. falciparum stage V gametocytes, ATP luminescence, 24 h; inhibition, % at 10.9 µM;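 active = inhibition above the mean plus 3 SD of compounds within the control limits, set per campaign, cut at about 38% in these data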
ROMK primary: human ROMK K+ channel modulation, primary screen; Tet-inducible ROMK, thallium flux fluorescence; actives lie on both sides; actives 2% (n = 130,000); B-score at 10 µM; P48048;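 active = signal ratio slope over the read window, or its plate-corrected B-score, at least 3 SD from the plate mean, either direction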;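 note: B-score of the F/F0 ratio slope over 7 to 12 s after thallium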
Target sequence (P48048 whole entry, looked up): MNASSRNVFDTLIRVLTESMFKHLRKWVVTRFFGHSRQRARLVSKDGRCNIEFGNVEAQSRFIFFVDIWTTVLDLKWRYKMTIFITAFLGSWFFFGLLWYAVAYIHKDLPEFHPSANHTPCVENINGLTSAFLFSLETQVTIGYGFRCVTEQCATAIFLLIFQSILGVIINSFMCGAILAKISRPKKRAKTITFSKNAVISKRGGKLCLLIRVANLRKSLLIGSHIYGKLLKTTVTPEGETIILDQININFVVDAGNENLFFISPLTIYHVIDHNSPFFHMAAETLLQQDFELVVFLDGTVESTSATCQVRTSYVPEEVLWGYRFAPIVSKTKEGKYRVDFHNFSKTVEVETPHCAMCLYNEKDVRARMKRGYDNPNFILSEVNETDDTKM
ROMK hit retest: confirmation of human ROMK potassium channel modulators. shares compounds with ROMK primary. ROMK thallium flux, fluorescence ratio; hits give low values. normalized thallium flux (F/F0 slope) at 10 µM. actives 54% (n = 3,000). AID 1917;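 active = Flux at 10 µM at least 3 SD below or above vehicle control mean in one or both replicates; inconclusive = no clear call, values can overlap the other calls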
Numbers stand for hits; n = inactive; u = inconclusive; x = no result shown.

SMILES	Biofilm kill mix	Pf gametocyte	ROMK primary	ROMK hit retest
COc1cc(/C=N/NC(=O)CSc2cc(C)c(Br)cc2C)ccc1O	x	n	n	x
CCCCCNc1nc(-c2ccccc2)nc(-n2ccnc2)n1	n	n	x	n
CC(C)(C)c1cc(C(=O)NNC(=O)Nc2ccccc2)n(Cc2ccccc2)n1	n	n	x	x
CCn1c(=N)n(CC(O)COc2cccc(C)c2)c2ccccc21 (centres undefined)	x	n	n	x
CCc1ccc(N=Nc2ccc(O)c3[nH]cnc23)cc1	x	n	x	x
COc1ccccc1C(=O)O/N=C(\N)c1ccccn1	n	n	x	n
COc1ccccc1N1CCN(C(=O)CSc2nnc3c4ccccc4nc(Cc4ccccc4)n23)CC1	n	x	x	n
Cn1c(=O)c2c(ncn2CCC(=O)N/N=C/c2ccncc2)n(C)c1=O	n	n	x	x
CCN(CC)C(=O)Cn1cc(C(=O)C2CC2)c2ccccc21	n	n	n	x
O=C(Nc1cccnc1)c1cc(-c2ccco2)on1	x	x	n	x
O=C(O)c1cccc(C(=O)O)c1Br	x	n	x	x
COc1cc(/C=C2\C(=N)N3N=CSC3=NC2=O)cc(Br)c1OC(=O)c1ccco1	n	n	-10	0.0321
Cc1cccc(CN2C(=O)c3ccccc3Sc3ccc(C(=O)O)cc32)c1	n	n	n	x
COc1ccc(NC(=O)CC(C)CC(=O)NCc2ccc(F)cc2)c(OC)c1 (centres undefined)	x	n	x	x
CC(=O)Nc1ccc(S(=O)(=O)N(C#N)c2nc(C)cc(C)n2)cc1	x	n	x	x
S=C(NCC1CCCO1)NC1CC1 (centres undefined)	n	n	n	x
CCOC(=O)/C(=C\c1ccccc1)C(=O)c1cc(C(C)=O)c(Nc2ccccc2)s1	x	x	n	x
CCOC(=O)C1(Cc2ccc(OC)cc2)CCN(C(=O)CCn2cccn2)CC1	n	n	x	x
CC(Nc1cc(N2CCCC2)ccc1[N+](=O)[O-])c1ccccc1 (centres undefined)	x	n	x	x
CCCCOC(=O)Nc1ccc(C(=O)OC)cc1	x	n	x	x
O=C(c1ccco1)N1CCN(C(=O)N2c3ccccc3Sc3ccccc32)CC1	x	n	-3	n
O=C(CCl)Nc1cccc(Oc2ccccc2)c1	n	n	-4.8	u
O=C(CCn1c(=O)oc2ccccc21)N1CCN(c2ccccc2F)CC1	x	n	n	x
CCCCOC(=O)Nc1cc(C(=O)OC)ccc1C(=O)OC	x	x	3.8	n
Cc1cc2oc(=O)ccc2cc1[N+](=O)[O-]	x	n	x	x
SMILES	Biofilm kill mix	Pf gametocyte	ROMK primary	ROMK hit retest
O=C1C[C@@H]2c3c(cccc3CN1Cc1ccc(Cl)cc1)C[C@@H](O)[C@H]2O	x	n	x	x
Cc1ccccc1OCCc1c(C)[nH]c(=S)[nH]c1=O	n	n	1.7	n
Cc1cc(F)c(F)c(C(=O)N2C(C)CCCC2C)c1Cl (centres undefined)	n	x	n	x
CCN(CC)CCCNC(=S)N(Cc1cccs1)Cc1cc2cc3c(cc2[nH]c1=O)OCCO3	n	n	-11	0.055
S=c1nc(-c2sccc2OCc2ccc(Cl)cc2Cl)[nH][nH]1	n	x	n	x
Cc1cccn2c(CNC3CCCc4ccccc43)c(C(=O)N3CCCCC3)nc12 (centres undefined)	n	n	-2.97	0.0609
O=C(c1ccccc1)c1c[nH]c(C(=O)NNc2cccc(Cl)n2)c1	n	n	2	n
COc1ccc(S(=O)(=O)N2CCN(Cc3c[nH]c4ccccc34)CC2)cc1	x	n	x	x
CCCc1nc(SCC(=O)N2CCC(Cc3ccccc3)CC2)c2c(=O)n(C)c(=O)n(C)c2n1	x	x	x	u
CNC(=O)C12CC3CC(CC(Cl)(C3)C1)C2	n	n	n	x
CC(=O)c1ccc(N2CCN(C(=O)c3cc4c(-c5ccccc5F)nn(C)c4s3)CC2)cc1	x	x	x	0.0617
Cc1cc(C(=O)CN2C(=O)NC3(CCCc4ccccc43)C2=O)c(C)n1Cc1ccccc1 (centres undefined)	x	x	2	n
O=C(COc1ccc(Cl)cc1Cl)N1CCN(c2ccccn2)CC1	n	n	n	x
CCc1ccc(S(=O)(=O)NC2CC(C)(C)NC(C)(C)C2)cc1	x	n	x	x
O=C(C[C@@H]1C/C=C/CC[C@@H](Cc2ccc(F)cc2)C(=O)O[C@@H](c2ccccc2)CNC1=O)NCCO	x	n	x	x
COc1ccc(C)cc1N(C(=O)c1ccccc1)c1nc2ccccc2s1	n	n	x	x
COc1ccc(S(=O)(=O)Nc2ccc(F)c(F)c2)cc1Cl	x	x	-3.2	0.059
COc1ccc(OC)c2c(C)cc(N3CCN(C(=O)c4ccc(C)cc4)CC3)nc12	n	x	-8.5	n
Cc1ccc(S(=O)(=O)Nc2ccc(NC(=O)CN3CCCCC3)cc2)cc1	x	x	n	x
Cc1ccc(Cn2c(=N)n(CC(O)COc3ccccc3)c3ccccc32)cc1 (centres undefined)	x	x	-4.1	0.049
Cc1cc(C)n(-c2ccc(C(=O)Nc3cccc(S(=O)(=O)N4CCCC4)c3)cc2)n1	n	x	n	x
Cc1c(CCOC(=O)c2ccccc2)sc[n+]1Cc1ccccc1	n	n	n	x
Cc1ccc(S(=O)(=O)N2CCCCC2)cc1NC(=O)C1CCCO1 (centres undefined)	n	n	n	x
CCOc1ccc(NC(=S)N(CCc2c(C)[nH]c3ccccc23)Cc2ccco2)cc1	n	x	n	x
CCOC(=O)C1CCCN(CC(=O)Nc2nc(-c3ccccc3)cs2)C1 (centres undefined)	x	n	x	x
SMILES	Biofilm kill mix	Pf gametocyte	ROMK primary	ROMK hit retest
CCC(=O)N(C)CCc1cc2c(c(OC)c1/C=N/NC(=O)c1ccncc1)OCO2	n	n	-2.01	n
NC(=O)c1ccc(NC(=O)C#Cc2ccccc2)cc1	x	n	x	x
CCCCn1c(=N)n(CC(O)COc2ccccc2)c2ccccc21 (centres undefined)	x	n	-3.7	u
O=c1[nH]cnc2sc3c(c12)CCC3	n	n	x	x
COc1cccc(C(=O)NC(C)CCc2ccccc2)c1 (centres undefined)	x	n	x	x
C1=C(c2cc3ccccc3cn2)CCCC1	x	n	x	x
O=c1cc(-c2ccc(O)cc2)oc2ccccc12	n	x	n	x
O=C1CN(S(=O)(=O)c2cc(Cl)ccc2Cl)CCN1	n	x	n	x
c1cc2c3c(cccc3c1)C(N1CCCCCC1)=N2	x	n	n	x
CCOC(=O)/C(=C\c1cccnc1)C(=O)c1cc(C(C)=O)c(Nc2ccccc2)s1	x	x	-3	0.05
O=C1OC(c2cccs2)=N/C1=C\c1ccc(-c2cccc(Cl)c2)o1	x	x	x	0.052
Cc1cc(C)nc(SCC(=O)c2cc3ccccc3oc2=O)n1	x	n	-4.1	0.06
CC(=O)N(CCC(c1ccco1)C(C)C)Cc1ccc(OC(C)C)cc1 (centres undefined)	n	n	x	x
O=C(NCc1cccnc1)c1ccc(Br)s1	n	n	x	x
CCOC(=O)N1CCN(C(=O)CNC(=O)c2ccc(Br)o2)CC1	x	n	x	x
Cc1ccc(S(=O)(=O)NC(=O)c2ccc(Br)o2)cc1	n	n	n	x
